# A selection: hits, their analogues and other compounds. The true share with any hit is near 3.8%.
# HSP90 inh = HSP90 refolding inhibition in rabbit reticulocyte lysate; luciferase refolding luminescence, 3 h; inhibition, % at 5.6 µM; actives 0.91% (n = 290,000); AID 1789;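 active = inhibition above the screen-wide mean plus 3 SD, computed separately per campaign, cut at about 16% in these data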;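 note: inhibitors lower the luminescence because luciferase stays unfolded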
# HSF1 inhib = HSF1 inhibition. AID 2098. activity change, negative = inhibition, % at 7.5 µM (by protocol). actives 0.77% (n = 300,000). NIH3T3-HGL HSE-luciferase, MG132-induced, luminescence 8 h; stronger effect = lower value;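 active = more than half of replicate wells show activity change below -50%, luminescence cut by over half; inconclusive = some wells, but at most half, below -50%; inactive = no replicate well below -50%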;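 note: luciferase reports HSF-1 transcriptional activity via heat shock element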
# HSF1 activator = increases HSF-1 driven luciferase reporter signal | NIH3T3-HGL HSF-1 luciferase reporter, MG132, 8 h; 100% = twice DMSO control signal | activation, % at 9 µM | actives 1.7% (n = 300,000);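 active = mean replicate activation of at least 50% with a set share of replicates each reaching 50%; inconclusive = only one of those two conditions met; inactive = mean below 50% and too few replicates reaching it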
# Hep lipid drop = modulators of hepatic lipid droplet formation; actives 0.4% (n = 240,000); AML12 mouse hepatocytes, oleate lipid droplets, BODIPY imaging; AID 1656; inhibition, % at 6.5 µM;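 active = lipid droplet intensity inhibited by at least 50%, with more than 500 cells counted; inconclusive = wells with under 300 cells, treated as cytotoxic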
#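 Assay system: AML12 hepatocytes (mouse); Probe or stimulus: oleic acid at 100 µM to induce lipid droplet formation; Dosing: compound at 6.5 µM only; Schedule: compound with oleate, overnight; Detection: fluorescence imaging, 20x objective, two fields per well; Measure: % inhibition of lipid droplet signal.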
# HCV NS3 hel inh = inhibitors of Hepatitis C virus NS3 helicase. actives 0.56% (n = 290,000). inhibition, % at 10.9 µM. NS3 helicase DNA unwinding, Cy5 molecular beacon fluorescence;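 active = inhibition above the mean of all tested compounds plus 3 SD, set per campaign, cut at about 35% in these data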
#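 System: HCV NS3 helicase fragment; control set: DMSO and thioflavine S; technique: Cy5 fluorescence at 0 and 60 min, beacon hairpin quenching; reagent: beacon DNA duplex substrate plus ATP; replicates: singlicate; schedule: 1 h reaction at 25 °C, ATP-initiated; medium: MOPS buffer pH 6.5 with MgCl2, DTT, Tween20, BSA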
# NS3 helicase cf = HCV NS3 helicase inhibition, confirmation assay; shares compounds with HCV NS3 hel inh; NS3 helicase DNA unwinding, Cy5 molecular beacon fluorescence; inhibition, % at 10.9 µM; actives 31% (n = 1,600); AID 1943;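 active = inhibition above the mean of all tested compounds plus 3 SD, cutoff set per campaign, cut at about 36% in these data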
# FID counter trip = displaces DNA intercalator in HCV helicase counter-screen; shares compounds with HCV NS3 hel inh; DNA fluorescent intercalator displacement, fluorescence; inhibition, % at 7.9 µM; actives 4% (n = 1,600); in the data active = inhibition above about 37%;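 note: higher means more displacement of ethidium bromide from the DNA hairpin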
# Hits are given with their value; - = inactive; ? = inconclusive; . = no result shown.
SMILES,HSP90 inh,HSF1 inhib,HSF1 activator,Hep lipid drop,HCV NS3 hel inh,NS3 helicase cf,FID counter trip
O=C1CCCC2=C1C(c1ccco1)Nc1ccc3ccccc3c12 (centres undefined),-,-,-,.,41,-,-
Fc1ccc(NC(=S)Nc2cccc3ccccc23)cc1F,-,-,-,-,44,-,-
Cc1ccc(-n2nc(C)c(C(=O)N3CCN(C(=O)c4ccco4)CC3)c2-n2cccc2)cc1,-,-,-,-,-,.,.
COc1ccc(N2Cc3ccc(C(=O)N/N=C\c4ccc(O)cc4O)cc3C2)cc1,-,-,-,-,40,-,-
CC(C)CCN1CCN=C1Nc1ccccc1,-,-,-,-,49.6,-,-
O=[N+]([O-])c1cc(Br)c(O)c(C=Nc2ccc(N3CCOCC3)cc2)c1,-,-,-,-,36.6,-,-
CCOC(=O)C(=CNc1cc(Cl)c(-c2ccco2)c(Cl)c1)C(=O)OCC,-,-,-,-,46,-,-
CC1=NN(C(N)=S)C(=O)C1N=Nc1ccccc1O (centres undefined),-,-,-,-,42,-,-
CCOC(=O)C(=CNc1ccc(-c2ccco2)c(Cl)c1)C(=O)OCC,-,-,-,-,42,-,-
NC(=O)C1CCN(C(=O)CC2(CC(=O)O)CCCC2)CC1,-,-,-,-,-,.,.
COc1ccccc1-c1cc(C(=O)N2CCc3ccccc3C2)c2ccccc2n1,-,-,-,.,37,-,-
N=C1/C(=C\c2ccc(-c3cccc(Cl)c3)o2)C(=O)N=C2SC=C(c3ccccc3)N12,-,-,-,-,46.1,79.5,-
CCOC(=O)c1sc2nc3c(SCC(=O)O)cc(C(=O)c4cc(F)ccc4O)cn3c(=O)c2c1C,-,-,-,-,36,52,65
Cc1ccc(-n2c(C)cc(-c3csc(N)n3)c2C)cc1,-,-,-,-,83.0,-,-
N#CC1CC(c2ccccc2)=NN1c1ccccc1[N+](=O)[O-] (centres undefined),-,-,-,-,-,.,.
CNS(=O)(=O)c1cccc(C(=O)NNC(=O)c2ccc(COc3ccccc3)cc2)c1,-,-,-,-,-,.,.
COC1=C/C(=C/c2c(N)n3nc(-c4ccc(C)cc4)sc3nc2=O)C=CC1=O,-,.,.,-,44,-,-
COc1cc(OC)cc(C(=O)NCC2CCCN(Cc3cccc(C(C)=O)c3)C2)c1 (centres undefined),-,-,-,-,-,.,.
Cc1cccc(N=C2NC(=O)S/C2=C\c2ccco2)c1,-,-,-,-,37,-,-
CCOc1ccc(C(=O)Nc2nnc(S(=O)(=O)N(C)Cc3ccco3)s2)cc1,-,-,-,-,56.5,-,-
C=CCNc1nc2ccccc2nc1NS(=O)(=O)c1ccc(Cl)cc1,-,-,-,-,36,-,-
O=C(/C=C\c1ccc(-c2ccccc2)o1)c1ccccc1,-,-,-,-,40,-,53
C=CCN(C(=O)c1csnn1)C(C(=O)NC1CCCC1)c1ccc(OC)cc1 (centres undefined),-,-,-,-,-,.,.
O=C(Cc1ccc(Cl)cc1)Nc1ccccc1N1CCN(C(=O)c2ccccc2)CC1,-,-,-,-,-,.,.
CC(=O)C1=C(O)C(=O)N(c2ccc(Br)cc2)C1c1ccc(Cl)cc1 (centres undefined),-,-,-,-,37,80,-
SMILES,HSP90 inh,HSF1 inhib,HSF1 activator,Hep lipid drop,HCV NS3 hel inh,NS3 helicase cf,FID counter trip
O=c1cc2oc3cc(O)c(O)cc3c(-c3ccccc3O)c-2cc1O,-,.,.,-,51,102,-
N#Cc1c(C(F)(F)F)cc(-c2ccco2)nc1SCc1ccncc1,-,-,-,.,44,-,-
Cc1ccc(Cn2c(C(C)Nc3nc(-c4ccc(Cl)c([N+](=O)[O-])c4)cs3)nc3cc(C(F)(F)F)ccc32)cc1 (centres undefined),.,-,-,.,.,.,.
C=CC(n1cncn1)C(O)(c1ccccc1)c1ccccc1 (centres undefined),.,-,-,.,.,.,.
O=C(CN1CCN(c2ccccc2F)CC1)c1ccc(O)c(O)c1,-,-,-,-,-,.,.
CCOC(=O)CC(=O)CSc1nc2ccc(C)cc2cc1C#N,-,.,.,-,-,.,.

# High-throughput results: PubChem, several laboratories
